# H69AR growth 86K: growth inhibitors of human H69AR lung tumor cells; H69AR lung tumor viability, ATP luminescence, 72 h; hits give low values; hit rate 6% among 85,000; viability, % at 10 µM;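 active = viability at or below 40%; inactive = viability above 40%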;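 note: multidrug resistant small cell line overexpressing MRP-1 efflux transporter; 100% = mean luminescence of untreated control wells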
# Lung fibro prol: blocks proliferation of human lung fibroblasts | LL 47 human lung fibroblast viability, ATP luminescence; hits give low values | viability, % at 10 µM | hit rate 1.1% among 85,000;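 active = viability at or below 50% in the single dose screen; inactive = viability above 50%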;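 note: compound exposure lasted 72 h before the ATP readout; 100% = median luminescence of untreated cell-only wells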
#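 Material: human lung fibroblast line LL 47, low passage; Evaluation: viability percentage against median untreated-cell control; Buffer or medium: 15% FBS in IMEM; Incubation: 72 h compound exposure at 37 °C after overnight plating; Dosing: 0.1% DMSO in all compound wells; Measured by: CellTiter-Glo luminescence.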
# HUVEC prolif 384: human endothelial cell proliferation inhibition; HUVEC proliferation, CellTiter-Glo luminescence, 72 h; hits give low values; viability, % at 10 µM (by protocol); hit rate 1.1% among 86,000; AID 648;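 active = viability at or below 30%; inactive = viability above 30%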;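 note: 100% = median luminescence of DMSO-only cell control wells on each plate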
# ERa SRC1 pot: enhances coactivator binding to human estrogen receptor alpha. P03372. TR-FRET ERalpha-LBD/SRC-Cy5 coactivator binding, 2 h; 100 = basal binding, no effect. coactivator binding (% of control), % at 25.6 µM. hit rate 1.3% among 86,000. AID 639; in the data active = activity above about 200%;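 note: binding measured in presence of low estradiol as agonist stimulus; 0% = peptide alone without receptor and 100% = receptor with peptide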
# Target sequence (P03372 whole entry, looked up, the tested form may be a part): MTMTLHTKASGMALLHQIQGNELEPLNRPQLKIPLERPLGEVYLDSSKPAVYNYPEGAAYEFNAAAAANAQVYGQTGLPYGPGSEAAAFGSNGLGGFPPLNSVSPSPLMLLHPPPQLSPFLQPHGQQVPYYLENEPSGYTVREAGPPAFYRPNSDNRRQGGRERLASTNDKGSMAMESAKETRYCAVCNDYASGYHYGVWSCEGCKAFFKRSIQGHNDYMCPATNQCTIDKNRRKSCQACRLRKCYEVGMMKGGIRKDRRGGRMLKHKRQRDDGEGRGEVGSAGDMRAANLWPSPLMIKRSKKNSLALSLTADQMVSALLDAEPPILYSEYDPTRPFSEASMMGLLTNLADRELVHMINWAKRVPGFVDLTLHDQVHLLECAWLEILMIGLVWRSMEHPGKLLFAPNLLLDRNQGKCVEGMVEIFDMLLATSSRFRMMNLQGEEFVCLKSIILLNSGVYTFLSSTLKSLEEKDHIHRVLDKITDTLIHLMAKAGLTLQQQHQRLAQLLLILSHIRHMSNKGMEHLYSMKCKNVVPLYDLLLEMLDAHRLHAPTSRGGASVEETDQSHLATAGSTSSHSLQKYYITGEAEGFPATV
# ERa SRC1 inh: blocks coactivator binding to human estrogen receptor alpha; TR-FRET ER-alpha LBD / SRC-1 peptide, estradiol-bound; inhibition, % at 25.6 µM; hit rate 1.7% among 86,000; AID 629; in the data active = inhibition above about 50%;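 note: 0% = receptor plus peptide control and 100% = peptide only without receptor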
# ERb SRC1 inh: ER-beta (human) coactivator binding inhibition. Q92731. inhibition, % at 25.6 µM. hit rate 1.3% among 86,000. AID 633. TR-FRET ER-beta LBD / SRC1-Cy5 peptide binding; receptor agonist-loaded with 1 µM estradiol;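 active = compounds whose percent inhibition of the receptor-coactivator binding signal exceeds about 50% in the single-dose screen, limit read from the data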;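 note: 0% = receptor plus peptide wells without compound and 100% = peptide-only wells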
# * = called active by the depositor; . = no result shown; [ ] = another dose, or the depositor's remark. A selection: hits, their analogues and other compounds. The true share with any hit is near 9.2%.
SMILES,H69AR growth 86K,Lung fibro prol,HUVEC prolif 384,ERa SRC1 pot,ERa SRC1 inh,ERb SRC1 inh
CSc1nc(-c2ccccc2)nc(SC)c1C(C)=O,79.6,99.3,92.0,87.3,5.1,-3.8
Cc1ccc(C)n1NC(=O)c1ccccc1O,28.7*,44.5*,87.9,78.5,-4.2,21.6
O=C(Nc1ccccc1N1CCOCC1)c1ccc2c(c1)C(=O)N(Cc1ccncc1)C2=O,96.2,99.6,93.6,15.1,63.1*[fluorescence artefact?],38.6
C=C(C)COc1ccc(-c2[nH]ncc2Oc2ccccc2OCC)c(O)c1,.,56.0,27.3*,92.8,-8.8,4.4
Cc1cccnc1Nc1nc(-c2ccccn2)cs1,0.4*,3.2*,16.1*,99.0,-4.0,-10.2
O=C(O)C1CCN(c2nc(-c3ccccc3)nc3c2oc2ccccc23)CC1,19.3*,92.9,79.0,96.5,-8.8,-1.8
O=C(CSc1nnc(-c2ccc(F)cc2)o1)Nc1ccccc1N1CCOCC1,87.3,107.0,115.4,110.8,-3.2,-1.7
COc1cc2c(cc1OC)CN(Cc1nc3ccsc3c(=O)[nH]1)CC2,75.7,97.7,92.3,59.0,53.0*[fluorescence artefact?],48.8
COc1ccc(CCn2c(-c3ccco3)nc3ccccc3c2=O)cc1OC,38.6*,105.1,67.8,98.0,-0.7,10.4
CCOC(=O)N1CCN(Cc2nc(-c3ccc(C)cc3)no2)CC1,100.9,96.0,104.5,108.8,8.6,9.2
CCc1ccc(N(CC(=O)Nc2nc3ccc(C)cc3s2)S(=O)(=O)c2c(C)noc2C)cc1,3.3*,97.8,49.8,106.9,-3.4,13.2
Cc1cc(-c2ccc(Cl)cc2)c(C#N)c(N)n1,98.0,81.9,78.7,285.1*[fluorescence artefact?],39.3,31.6
O=C(NCc1ccccc1)c1ccc2c(c1)C(=O)N(Cc1ccncc1)C2=O,99.0,104.8,89.2,106.5,-1.1,-16.7
CC1CC(NS(=O)(=O)c2cccs2)CC(C)(C)C1 (configuration not stated),93.9,96.6,96.2,114.1,2.0,6.6
COCCN1C(=O)C(=O)/C(=C(/O)c2ccc3c(c2)OCCO3)C1c1ccc(C(=O)OC)cc1 (configuration not stated),96.4,108.5,110.6,91.5,-6.9,-9.9
CCn1c(SCC(=O)Nc2nc3c(s2)CCCC3)nc2c1c(=O)n(C)c(=O)n2C,16.9*,86.3,92.4,77.1,9.1,2.2
O=C(CCNS(=O)(=O)c1cccs1)NCc1ccccc1,94.9,97.8,103.9,79.0,5.1,4.8
CS(=O)(=O)N(CC(=O)NCc1ccco1)c1ccc(Cl)c(C(F)(F)F)c1,94.3,84.1,96.9,103.0,11.8,16.1
Cc1sc(NC(=O)c2ccco2)c(C(c2cccnc2)N2CCN(C)CC2)c1C (configuration not stated),83.9,100.7,96.8,104.3,0.9,-1.4
c1ccc(CCCNc2ncccn2)cc1,100.3,112.5,84.5,108.8,-13.6,-11.1
Cc1ccc(NC(=O)CCSc2nnnn2-c2ccc3c(c2)OCO3)cc1C,97.8,89.8,91.6,100.2,-5.7,-6.5
O=C(Nc1nc2ccccc2[nH]1)C1CC(=O)N(c2ccc3c(c2)OCCO3)C1 (configuration not stated),67.4,97.2,83.8,52.8,67.7*[fluorescence artefact?],43.2
C=CCOC(=O)c1[nH]c2c(c1C)C(=O)CC(c1ccco1)C2 (configuration not stated),30.0*,54.9,46.2,135.3,37.7,42.8
COc1ccc(Cl)cc1NC(=O)CSc1nnc(Cc2cccn2C)n1-c1ccc(F)cc1,96.9,77.8,62.8,88.1,0.7,3.7
CC(C)(C)c1csc(NC(=O)c2cccs2)n1,94.2,94.1,95.6,115.3,-2.0,-6.7
SMILES,H69AR growth 86K,Lung fibro prol,HUVEC prolif 384,ERa SRC1 pot,ERa SRC1 inh,ERb SRC1 inh
CCOc1ccc2nc(NC(=O)CSc3nc4c(c(=O)n(C)c(=O)n4C)n3C(C)C)sc2c1,30.1*,100.5,8.9*,117.8,-3.4,-2.7
CN1CC=C2C(C#N)=C(N)C(C#N)(C#N)C(c3ccsc3)C2C1 (configuration not stated),60.1,95.4,93.6,95.5,-6.3,10.8
CCc1ccc(NC(=O)C(=O)NCCN2CCN(C(=O)c3ccco3)CC2)cc1,97.1,91.0,100.4,108.8,-5.4,-1.6
COc1ccc(C(c2c[nH]c3ccccc23)c2c[nH]c3ccccc23)cc1O,7.2*,82.0,36.6,68.4,11.3,3.1
CC1(C)C(c2ccccc2)=[N+]([O-])CN1O,34.0*,.,95.8,120.7,-5.4,-6.0
CCOC(=O)c1sc(C)c2c1NC(c1ccc(N(C)C)cc1)NC2=O (configuration not stated),67.5,66.7,92.3,216.0*[fluorescence artefact?],11.1,11.7
CCc1cc2ccccc2nc1SCC(=O)Nc1cc(C)on1,75.2,90.3,89.4,133.6,-0.2,2.6
CCC1(CC)NC(=O)N(CC(=O)Nc2sc3c(c2C(N)=O)CCC3)C1=O,87.3,95.9,94.0,28.1,84.3*,73.7*[fluorescence artefact?]
O=C(Cn1nnc(-c2ccccc2NC(=O)c2ccco2)n1)Nc1ccccc1,22.9*,77.9,45.8,286.3*[fluorescence artefact?],59.7*[fluorescence artefact?],42.6
O=c1cc(Nc2ccc3c(c2)OCCO3)[nH]c(=O)n1-c1ccc(Cl)cc1,8.8*,89.7,73.6,95.0,-3.0,16.5
CCCCN(CC)C(=O)C1CCC(=O)N(c2ccc(OC)cc2)C1c1ccc(OC)c(OC)c1 (configuration not stated),98.6,94.0,100.6,110.9,-12.4,-9.2
Cc1ccc(-c2nsc3c(N4CCC(C(N)=O)CC4)ncnc23)cc1,81.2,103.2,88.2,103.4,10.4,6.2
CCCOC(=O)c1ccc(Oc2c(-c3ccc(OC)cc3O)n[nH]c2C)cc1,1.6*,88.2,24.8*,83.8,-9.6,12.9
COc1ccc(OC)c(S(=O)(=O)N2CCCc3ccccc32)c1,80.6,85.4,103.8,105.7,-2.5,0.9
O=C(NCc1ccccc1)c1ccc2nc(-c3ccco3)c(-c3ccco3)nc2c1,62.6,106.0,59.9,36.2,92.9*[fluorescence artefact?],97.3*[fluorescence artefact?]
CCOc1cccc(C(=O)Nc2ccc(N(CC)CC)cc2)c1,20.2*,91.3,60.1,79.4,6.6,15.4
Cn1c(Cn2c(=O)sc3ccccc32)nnc1SCC(=O)Nc1ccc(Cl)cc1,46.4,99.7,71.5,230.6*[fluorescence artefact?],-4.2,-4.5
CC(=O)Nc1ccc(S(=O)(=O)N2CCCc3ccccc32)cc1,13.3*,70.2,48.3,105.1,1.0,6.9
CC1=CC2(O)OCCN(CCO)C2=CC1=O (configuration not stated),72.9,116.1,103.2,25.2,78.5*[fluorescence artefact?],85.8*[fluorescence artefact?]

# Screening results: PubChem BioAssay, several laboratories
